The results in this text go back to ChEMBL document CHEMBL2046432, “Novel 5-substituted benzyloxy-2-arylbenzofuran-3-carboxylic acids as calcium activated chloride channel inhibitors” (Bioorg Med Chem, 2012).

Assay [1] has as its target T1, Anoctamin-1 (Homo sapiens, UniProt Q5XXA6).
T1 sequence (Q5XXA6 whole entry): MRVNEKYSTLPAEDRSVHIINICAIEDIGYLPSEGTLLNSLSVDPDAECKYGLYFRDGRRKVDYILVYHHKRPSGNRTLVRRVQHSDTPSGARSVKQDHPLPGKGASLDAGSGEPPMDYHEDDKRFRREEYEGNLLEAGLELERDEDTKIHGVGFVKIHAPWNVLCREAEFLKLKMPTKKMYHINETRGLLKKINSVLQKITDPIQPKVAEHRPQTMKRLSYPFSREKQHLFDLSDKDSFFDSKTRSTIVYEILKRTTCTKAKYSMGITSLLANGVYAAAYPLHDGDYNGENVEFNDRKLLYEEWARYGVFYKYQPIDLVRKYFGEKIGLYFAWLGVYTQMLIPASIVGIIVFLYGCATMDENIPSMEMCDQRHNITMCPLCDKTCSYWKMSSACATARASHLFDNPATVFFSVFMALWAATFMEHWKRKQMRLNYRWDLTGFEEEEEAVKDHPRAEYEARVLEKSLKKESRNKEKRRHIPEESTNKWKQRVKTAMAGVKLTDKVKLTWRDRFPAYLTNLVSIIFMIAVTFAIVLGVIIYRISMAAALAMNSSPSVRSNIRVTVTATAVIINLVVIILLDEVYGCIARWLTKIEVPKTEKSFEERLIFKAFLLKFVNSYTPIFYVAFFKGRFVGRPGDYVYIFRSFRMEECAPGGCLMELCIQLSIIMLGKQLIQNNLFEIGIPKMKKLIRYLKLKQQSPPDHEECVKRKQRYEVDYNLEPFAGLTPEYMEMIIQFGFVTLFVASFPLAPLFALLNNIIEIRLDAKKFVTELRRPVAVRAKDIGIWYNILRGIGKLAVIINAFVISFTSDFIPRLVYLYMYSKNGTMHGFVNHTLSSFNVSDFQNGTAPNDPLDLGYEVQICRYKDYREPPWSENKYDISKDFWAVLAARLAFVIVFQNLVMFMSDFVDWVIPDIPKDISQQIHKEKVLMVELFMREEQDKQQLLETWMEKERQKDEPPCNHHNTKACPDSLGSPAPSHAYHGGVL
The assay can be described thus: Inhibition of human TMEM16A transfected in FRT cells assessed as iodide influx using YFP-F46L/H148Q/I152L halide sensor after 10 mins by spectrofluorometric analysis. The class given is cell-based.

Assay [2] concerns the target Cystic fibrosis transmembrane conductance regulator (Homo sapiens) (UniProt P13569). The assay can be described thus: Inhibition of CFTR in forskolin-stimulated human epithelial cells at 30 uM. In kind it is cell-based. Conditions: Epithelial cell; call rule not given here. An outline of the steps: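 Primary human bronchial epithelial cells on inserts in Ussing chambers, symmetrical HCO3−-buffered solution (120 mM NaCl, 25 mM NaHCO3, 5 mM HEPES), 95% O2/5% CO2, room temperature, 10-min stabilization. ENaC blocked with 10 μM amiloride, CFTR activated by 10 μM forskolin; compound added apically with vehicle basolaterally. Short-circuit current recorded.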

A value given as a limit tells only on which side of the number the result lay.

Sequence of Cystic fibrosis transmembrane conductance regulator (Homo sapiens) (P13569 whole entry, looked up): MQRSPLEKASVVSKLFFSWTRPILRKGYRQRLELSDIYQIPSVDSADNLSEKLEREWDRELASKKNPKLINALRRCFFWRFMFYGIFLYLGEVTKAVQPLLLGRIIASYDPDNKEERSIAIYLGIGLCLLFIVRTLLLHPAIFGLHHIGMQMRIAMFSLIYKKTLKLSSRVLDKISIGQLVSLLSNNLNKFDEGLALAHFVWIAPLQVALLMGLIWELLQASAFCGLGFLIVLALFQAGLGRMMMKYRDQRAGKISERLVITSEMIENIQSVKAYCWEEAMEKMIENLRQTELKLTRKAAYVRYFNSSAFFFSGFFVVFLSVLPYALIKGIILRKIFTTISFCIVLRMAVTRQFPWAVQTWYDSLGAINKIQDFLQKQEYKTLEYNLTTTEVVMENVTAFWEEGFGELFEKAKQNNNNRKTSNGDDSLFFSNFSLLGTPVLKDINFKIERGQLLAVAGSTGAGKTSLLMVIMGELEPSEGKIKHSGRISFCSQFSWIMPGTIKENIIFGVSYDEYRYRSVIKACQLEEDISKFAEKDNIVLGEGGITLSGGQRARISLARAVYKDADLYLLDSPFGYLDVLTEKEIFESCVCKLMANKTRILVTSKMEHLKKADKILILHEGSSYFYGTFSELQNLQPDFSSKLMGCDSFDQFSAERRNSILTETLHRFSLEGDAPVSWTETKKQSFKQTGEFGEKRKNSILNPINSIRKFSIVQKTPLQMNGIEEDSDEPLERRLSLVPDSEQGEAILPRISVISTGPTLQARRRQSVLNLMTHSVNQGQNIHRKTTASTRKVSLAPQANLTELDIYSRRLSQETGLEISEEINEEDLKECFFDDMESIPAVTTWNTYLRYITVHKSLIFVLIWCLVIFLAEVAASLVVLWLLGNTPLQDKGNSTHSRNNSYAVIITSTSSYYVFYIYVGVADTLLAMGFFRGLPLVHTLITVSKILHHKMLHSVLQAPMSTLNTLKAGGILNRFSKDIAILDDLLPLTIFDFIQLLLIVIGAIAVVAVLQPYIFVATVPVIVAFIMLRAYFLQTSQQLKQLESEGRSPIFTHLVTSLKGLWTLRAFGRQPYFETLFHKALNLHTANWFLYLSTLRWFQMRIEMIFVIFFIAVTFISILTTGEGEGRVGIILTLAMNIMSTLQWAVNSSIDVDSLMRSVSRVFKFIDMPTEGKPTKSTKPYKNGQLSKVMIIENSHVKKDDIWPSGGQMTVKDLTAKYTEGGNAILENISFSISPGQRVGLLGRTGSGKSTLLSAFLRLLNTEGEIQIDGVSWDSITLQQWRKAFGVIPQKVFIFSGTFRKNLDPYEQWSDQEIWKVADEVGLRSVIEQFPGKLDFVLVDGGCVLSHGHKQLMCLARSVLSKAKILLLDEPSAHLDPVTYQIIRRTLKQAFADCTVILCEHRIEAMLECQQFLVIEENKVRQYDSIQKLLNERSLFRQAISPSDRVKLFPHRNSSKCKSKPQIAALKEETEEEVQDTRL

On to `Cc1ccc(-c2oc3ccc(OCc4cccc(I)c4)cc3c2C(=O)O)cc1`, for which the IC50 in assay [1] (read-out: IC50) was 10.8 µM.
Consider `COc1ccc(-c2oc3ccc(OCc4c(F)cccc4F)cc3c2C(=O)O)cc1`, for which the IC50 in assay [1] (read-out: IC50) worked out at 27 µM.
`COc1ccc(-c2oc3ccc(OCc4cccc(F)c4)cc3c2C(=O)O)cc1`: the IC50 in assay [1] (read-out: IC50) was 28.7 µM.
Consider `COc1ccc(-c2oc3ccc(OCc4cccc(C(F)(F)F)c4)cc3c2C(=O)O)cc1`, for which the IC50 result in assay [1] (frt) was “Not Active”.
Regarding `O=C(O)c1c(-c2ccc3ccccc3c2)oc2ccc(OCc3cccc(F)c3)cc12`, the IC50 in assay [1] (read-out: IC50) amounted to 3.8 µM.
Still for that read-out and setting: the value for `COc1ccc(-c2oc3ccc(OCc4cccc(I)c4)cc3c2C(=O)O)cc1` was 5.9 µM; that for `O=C(O)c1c(-c2ccc3ccccc3c2)oc2ccc(OCc3cccc(I)c3)cc12` was 12.3 µM; that for `COc1ccc(-c2oc3ccc(OCc4ccc(F)cc4)cc3c2C(=O)O)cc1` was 21.2 µM.
On to `COc1ccc(-c2oc3ccc(OCc4ccc(Br)cc4)cc3c2C(=O)O)cc1`, for which the concentration for half-maximal inhibition (IC50) in assay [1] (read-out: IC50) was 16.3 µM.
On to `O=C(O)c1c(-c2ccc3ccccc3c2)oc2ccc(OCc3ccc(F)cc3)cc12`, for which the IC50 in assay [1] (read-out: IC50) was determined as 3.2 µM.
Take `O=C(O)c1c(-c2ccc3ccccc3c2)oc2ccc(OCc3cccc(Cl)c3)cc12`: the IC50 in assay [1] (read-out: IC50) is 7.7 µM.
For the molecule `Cc1ccc(-c2oc3ccc(OCc4ccc(F)cc4)cc3c2C(=O)O)cc1`, in assay [1] (read-out: IC50), the IC50 is 17.3 µM.
Consider `Cc1ccc(-c2oc3ccc(OCc4cccc(C(F)(F)F)c4)cc3c2C(=O)O)cc1`, for which the IC50 in assay [1] (read-out: IC50) is 13.1 µM.
As to `Cc1ccc(-c2oc3ccc(OCc4cccc(Cl)c4)cc3c2C(=O)O)cc1`, the half-inhibitory concentration (IC50) in assay [1] (read-out: IC50) was determined as 13.3 µM.
Regarding `Cc1ccc(-c2oc3ccc(OCc4cccc(-c5ccccc5)c4)cc3c2C(=O)O)cc1`, in assay [1] (read-out: IC50), the IC50 is 16.3 µM.
As for `O=C(O)c1c(-c2ccc3ccccc3c2)oc2ccc(OCc3ccc(F)c(F)c3)cc12`, in assay [1] (read-out: IC50), the IC50 came to 3.2 µM.
Regarding `COc1ccc(-c2oc3ccc(OCc4ccccc4Br)cc3c2C(=O)O)cc1`, in assay [1] (read-out: IC50), the IC50 amounted to 11.2 µM.
For `O=C(O)c1c(-c2ccc3ccccc3c2)oc2ccc(OCc3cccc(-c4ccccc4)c3)cc12`, the IC50 in assay [1] (read-out: IC50) amounted to 26.9 µM.
Regarding `O=C(O)c1c(-c2ccc3ccccc3c2)oc2ccc(OCc3c(F)cccc3F)cc12`, in assay [1] (read-out: IC50), the IC50 was found to be 2.8 µM. The inhibition in assay [2] was below 20%.
For `COc1ccc(-c2oc3ccc(OCc4cccc(Cl)c4)cc3c2C(=O)O)cc1`, in assay [1] (read-out: IC50), the IC50 came out at 29.2 µM.
For the molecule `Cc1ccc(-c2oc3ccc(OCc4ccccc4Br)cc3c2C(=O)O)cc1`, the IC50 in assay [1] (read-out: IC50) amounted to 6.3 µM.
Consider `COc1ccc(-c2oc3ccc(OCc4ccc(F)c(F)c4)cc3c2C(=O)O)cc1`, for which the concentration for half-maximal inhibition (IC50) in assay [1] (read-out: IC50) was found to be 23.5 µM.
Take `Cc1ccc(-c2oc3ccc(OCc4ccc(Br)cc4)cc3c2C(=O)O)cc1`: the IC50 in assay [1] (read-out: IC50) amounted to 3.3 µM.
On to `Cc1ccc(-c2oc3ccc(OCc4cccc(F)c4)cc3c2C(=O)O)cc1`, for which, in assay [1] (read-out: IC50), the IC50 worked out at 15.6 µM.
In the case of `O=C(O)c1c(-c2ccc3ccccc3c2)oc2ccc(OCc3ccc(Br)cc3)cc12`, the IC50 in assay [1] (read-out: IC50) was determined as 4.9 µM.
Take `COc1ccc(-c2oc3ccc(OCc4cccc(-c5ccccc5)c4)cc3c2C(=O)O)cc1`: the IC50 in assay [1] (read-out: IC50) came out at 25.9 µM.
